PKA-R1A act: activators of PKA-R1A complex. P00514+P68181. PKA-R1A dissociation, Cy5-IP20 fluorescence polarization; scaled: DMSO 0%, 113 µM cGMP 100%. activation, % at 11.4 µM. 340,000 tested, 0.083% active. AID 504707;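 active = percent activation above the mean of all tested compounds plus 3 SD, cut at about 19% in these data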;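 also: higher means more PKAc released from R1A so a rise in polarization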
Rpn11 inh: inhibitors of human proteasome Rpn11; O00487; human 26S proteasome, Ub4-pepOG fluorescence polarization; 20S core pre-blocked with epoxomicin; calls only at 20 µM; 360,000 tested, 0.59% active;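 active = inhibition at 20 µM, scaled to each plate's controls, above about 33%, limit read from the data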
Target sequence (O00487 whole entry, looked up): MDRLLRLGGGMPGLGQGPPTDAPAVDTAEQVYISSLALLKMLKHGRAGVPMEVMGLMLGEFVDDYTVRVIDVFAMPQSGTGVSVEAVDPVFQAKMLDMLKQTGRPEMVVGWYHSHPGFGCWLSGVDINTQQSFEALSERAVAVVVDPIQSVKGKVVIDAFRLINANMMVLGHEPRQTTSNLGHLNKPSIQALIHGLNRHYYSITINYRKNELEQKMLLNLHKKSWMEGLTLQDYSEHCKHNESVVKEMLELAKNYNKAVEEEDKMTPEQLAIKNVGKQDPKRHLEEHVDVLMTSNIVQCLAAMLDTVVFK
TPT1 inh: inhibitors of Candida albicans tRNA 2'-phosphotransferase TPT1; recombinant caTPT1, FP RNA substrate dephosphorylation; inhibition, % at 5 µM; 300,000 tested, 0.81% active;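 active = inhibition above the mean of all tested compounds plus 3 SD, set per screening campaign, cut at about 24% in these data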
HNF4A DNA FP: change in binding of human HNF4 alpha to DNA | P41235 | HNF4a-FITC DNA binding, fluorescence polarization, 1 h | activity change, % at 10 µM | 360,000 tested, 0.3% active; in the data active = activity change above about 30%, passing the limit was not always enough
CSN inh: CSN deneddylation inhibition; Purified CSN, SCF-Nedd8-OG deneddylation, fluorescence polarization; inhibition, % at 12.5 µM; 360,000 tested, 0.38% active;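 active = pattern-corrected inhibition above about 35%, with an unprinted fluorescence ratio check between 0.5 and 1.5, limit read from the data, passing the limit was not always enough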
Target sequence (Q92905 whole entry, looked up, one chain of several): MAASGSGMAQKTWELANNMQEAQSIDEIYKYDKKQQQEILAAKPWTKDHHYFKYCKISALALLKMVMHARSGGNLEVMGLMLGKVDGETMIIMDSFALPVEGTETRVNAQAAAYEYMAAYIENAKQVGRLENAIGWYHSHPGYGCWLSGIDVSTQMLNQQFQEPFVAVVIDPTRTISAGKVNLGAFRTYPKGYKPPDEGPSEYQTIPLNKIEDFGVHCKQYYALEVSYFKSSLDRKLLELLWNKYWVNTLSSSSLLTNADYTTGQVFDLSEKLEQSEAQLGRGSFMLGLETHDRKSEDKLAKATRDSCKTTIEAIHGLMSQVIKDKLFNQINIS
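test system = HEK293T-derived human Csn5 enzyme | amount = 0.24 nM Csn5 enzyme, final concentration | medium = Tris/NaCl/DTT buffer, pH 7.5 | schedule = 90 min reaction at room temperature | signal = FP | evaluation = inhibition of Csn5 cleavage, % | compound dosing = single dose of 12.5 µM compound with 0.25% DMSO | probe or stimulus = 10 nM SCFSkp2-Nedd8OG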
PKA-R2B act: PKA-R2B complex activation | P22694+P31323 | PKA-R2B holoenzyme dissociation, Cy5-IP20 fluorescence polarization; R2B truncated from residue 108, S112A mutant; 0% DMSO only, 100% 113 µM cGMP | activation, % at 11.4 µM | 340,000 tested, 0.079% active;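 active = activation above a cutoff set at the mean over all compounds plus 3 SD, cut at about 18% in these data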;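 also: higher means more holoenzyme dissociation and a rise in polarization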
Rpn11 confirm: Rpn11 inhibition confirmation, single concentration; inhibition, % at 20 µM; 1,900 tested, 29% active; purified human 26S proteasome, Ub4-pepOG fluorescence polarization; proteasome pretreated with epoxomicin; shares compounds with Rpn11 inh
MMP-2 counter: blocks human MMP-2, flagging nonselective RPN11 hits; 1,900 tested, 4% active; inhibition, % at 20 µM; recombinant MMP-2, FRET peptide cleavage fluorescence; shares compounds with Rpn11 inh;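 also: human MMP-2 activated beforehand with APMA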
Thrombin inh: counter-screen for RPN11 inhibitors: inhibition of bovine thrombin. shares compounds with Rpn11 inh. bovine thrombin cleavage of Ub4-pepOG, fluorescence polarization. inhibition, % at 20 µM. 1,900 tested, 13% active. AID 602333;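 active = mean inhibition at least 40% at 20 µM, or signal 3 deviations below plate average, so some actives read negative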
Hits are given with their value; – = inactive; · = no result given; + = active, no number; ! = a repeat was not active. Most compounds without a hit are left out; they make up all but 1.6% or so of the library. Rule as the data show it, unless noted: active = inhibition above about 40%; inactive = the rest.

SMILES	PKA-R1A act	Rpn11 inh	TPT1 inh	HNF4A DNA FP	CSN inh	PKA-R2B act	Rpn11 confirm	MMP-2 counter	Thrombin inh
CCCC(=O)NC(c1cccs1)c1cc([N+](=O)[O-])c2cccnc2c1O (stereo unspecified)	–	+	–	–	–	–	66	–	–
Cc1ccc(OCC(=O)NNC(=O)CSc2ncnc3sc(C)c(C)c23)cc1	–	+	–	–	38	–	57	68	–
COc1ccc(Cc2c(-c3ccccc3)nc3c(C)cc(Br)cn23)c(C)c1	·	+	·	–	–	·	–	47	–
O=C(Nc1ccccc1)c1cnc2ccccc2n1	–	+	–	–	–	–	–	–	–
Cc1ccc(OCC(=O)NC2CCSc3ccccc32)cc1 (stereo unspecified)	–	–	–	–	–	–	·	·	·
COc1cccc(/C=N/NC(=O)c2cccc3ccccc23)c1OC	–	+	–	–	–	–	–	–	–
COc1ccc(NC(=O)Nc2nnc(Cc3ccc(F)cc3)s2)cc1	–	+	·	–	–	–	–	–	–
CCC(C)Sc1ccc(-c2nc3cc(C)ccn3c2NC2CCCCC2)cc1 (stereo unspecified)	–	+	·	45!	–	–	–	–	–
Cc1ccc(O)c(/C=N/NC(=O)c2[nH]ncc2Br)c1	–	–	–	–	–	–	·	·	·
CCCCCCCC(=O)Nc1ccc(C(=O)N/N=C/c2cccc([N+](=O)[O-])c2)cc1	–	+	–	–	–	–	–	–	–
O=C(Nc1ccnn1C1CCN(C(=O)c2ccc(F)cc2)CC1)C1CCOC1 (stereo unspecified)	–	–	–	–	–	–	·	·	·
COC(=O)C1CCN(C(=O)COC(=O)/C=C/c2ccc(O)c(OC)c2)CC1	–	–	·	–	–	–	·	·	·
CCc1ccccc1NC(=O)N1CCCC(CCC(=O)N(C)CCc2ccccn2)C1 (stereo unspecified)	–	+	–	–	–	–	–	–	–
Cc1ccc(S(=O)(=O)N2CCN(C(=O)COC(=O)/C=C/c3ccc([N+](=O)[O-])cc3)CC2)c(C)c1	–	+	·	–	–	–	–	–	–
CC1CC(=O)N(C)c2cc([N+](=O)[O-])ccc2N1 (stereo unspecified)	–	–	–	–	–	–	·	·	·
CC1=NOC(=O)/C1=C/c1ccc(O)c(Cl)c1	–	–	–	–	–	–	·	·	·
Cc1ccc(C2c3c(C)nn(-c4ccc([N+](=O)[O-])cc4)c3N=C3C(=O)Nc4ccccc4N32)cc1 (stereo unspecified)	·	·	–	·	·	·	·	·	·
Cc1cc2ncn(/N=C/c3ccc([N+](=O)[O-])s3)c2cc1C	–	+	–	–	–	–	–	–	–
O=C(/C=C/c1ccc([N+](=O)[O-])cc1)c1ccccc(=O)c1O	–	+	·	–	–	–	–	–	–
COc1cc(C=C2CCCC(=Cc3ccc(OCC4CO4)c(OC)c3)C2=O)ccc1OCC1CO1 (stereo unspecified)	–	+	·	–	–	–	–	–	–
CCC(C)Sc1ccc(-c2nc3cnccn3c2NC2CCCCC2)cc1 (stereo unspecified)	–	–	–	–	–	–	·	·	·
CCn1c(O)c(/C=N/N=C2CCCC2)c2ccc(C3=NNC(=O)CC3)cc21	–	+	–	–	–	–	–	–	–
CN(C)c1ccc(/C=C2/C=C(c3ccc4c(c3)CCCC4)OC2=O)cc1	–	+	–	45	–	–	–	–	–
O=c1ccc(NS(=O)(=O)c2ccccc2)cn1Cc1ccc(Cl)c(Cl)c1	–	+	–	–	–	–	–	–	–
O=C(/C=C/c1ccc([N+](=O)[O-])cc1)c1cccs1	–	–	–	–	–	–	·	·	·
SMILES	PKA-R1A act	Rpn11 inh	TPT1 inh	HNF4A DNA FP	CSN inh	PKA-R2B act	Rpn11 confirm	MMP-2 counter	Thrombin inh
Cc1c(C)c(C)c(CO/N=C/c2cccs2)c(C)c1C	–	–	–	–	–	–	·	·	·
CCOc1ccc(C2NC(=O)C(C#N)=C(S)N2c2ccc(C)cc2)cc1OC (stereo unspecified)	–	+	–	31	–	–	–	–	–
COC(=O)/C(=N/Nc1ccccc1Cl)Sc1nnc(C(O)c2ccccc2)n1-c1ccccc1 (stereo unspecified)	–	–	–	–	–	–	·	·	·
COc1ccc(S(=O)(=O)NCc2cccnc2)cc1	–	–	–	–	–	–	·	·	·
CCCOc1ccc(-c2nnn(CC(=O)c3c[nH]c4ccccc34)n2)cc1	–	+	–	–	–	–	–	–	–
CC(C)C(=O)NC(c1ccccc1)c1cc([N+](=O)[O-])c2cccnc2c1O (stereo unspecified)	–	+	–	–	–	–	47	43	–
Cc1ccc(NC(=O)c2ccccc2NC(=O)CCC(=O)O)cc1	–	–	–	–	–	–	·	·	·
COc1cc(SC#N)ccc1N=Cc1c(C)[nH]n(-c2ccc(Cl)cc2)c1=O	–	+	–	–	–	–	–	–	–
COC(=O)c1sccc1NC(=O)c1ccncc1	–	+	–	–	–	–	–	–	–
CC1CC(=O)Nc2ccccc2N1S(=O)(=O)c1ccccc1 (stereo unspecified)	–	–	–	–	–	–	·	·	·
Cc1sc2ncnc(SCC(=O)NC(C)(C)C)c2c1C	–	–	–	–	–	–	·	·	·
Cc1ccc(O)c(C(=O)c2cc(C#N)c(=O)n(C(C)c3ccccc3)c2)c1 (stereo unspecified)	–	–	–	–	–	–	·	·	·
CC1=NN2C(=N)/C(=C\c3ccc(SCc4ccccc4)o3)C(=O)N=C2S1	–	–	–	–	–	–	·	·	·
O=C(O)c1cc(-c2ccc(/C=N/Nc3ccc([N+](=O)[O-])cn3)o2)ccc1Cl	–	+	·	–	–	–	–	–	–
CCOC(=O)c1[nH]c2ccccc2c1NC(=O)Nc1ccc(OC)cc1	–	+	–	–	–	–	–	–	–
CCOc1ccccc1NC=C1C(=O)OC2(CCCCC2)OC1=O	–	–	–	–	–	–	·	·	·
COc1ccc(NC(=O)C2CCOC(C)(C)C2)cc1 (stereo unspecified)	·	–	–	–	–	·	·	·	·
O=C(CCCN1C(=O)/C(=C\c2ccccc2)SC1=S)Nc1ccc(O)cc1C(=O)O	–	–	–	–	–	–	·	·	·
COCCN1C(=O)C(C(=O)OC)CC2=C1CC(C)(C)CC2=O (stereo unspecified)	–	–	·	–	–	–	·	·	·
COC(=O)CSc1nnc(-c2ccccn2)n1N	–	–	–	–	–	–	·	·	·

Screening results deposited in PubChem by several laboratories.
